# Activity calls are given as the source filed them. No cut-off for these calls is given here.
# Assays:
# Format in all cases: functional
# Homo sapiens [1] = organism: Homo sapiens; assay: Induction of ATF-3 expression in HAEC at 3 uM after 4 hrs by qPCR analysis
# How it was run: (§1)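 Cultured HAECs, switched overnight to M199/10% FBS, exposed for 4 h to 3 μM lipid in M199 with 1% FBS, duplicate/replicate wells. Cells scraped, mRNA quantified by qPCR with GAPDH normalization; fold change of treated over untreated cells.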
# Homo sapiens [2] = organism: Homo sapiens; assay: Induction of HO-1 expression in HAEC at 3 uM after 4 hrs by qPCR analysis; how it was run: as §1
# Homo sapiens [3] = organism: Homo sapiens; assay: Induction of IL-8 expression in HAEC at 3 uM after 4 hrs by qPCR analysis; how it was run: as §1
# Homo sapiens [4] = organism: Homo sapiens; assay: Induction of HSP1A1 expression in HAEC at 3 uM after 4 hrs by qPCR analysis
# Homo sapiens [5] = organism: Homo sapiens; assay: Induction of VCAM-1 expression in HAEC at 6 uM after 4 hrs by microarray assay relative to control
# How it was run: (§2)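 Microarray on RNA from duplicate HAEC wells given 3 μM EI4 or 6 μM PEIPC in M199 with 1% FBS for 4 h, or left untreated. Probes with detection p < 0.001 retained. Fold change is mean treated probe level over mean control probe level. Genes counted as regulated at ≥1.2-fold.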
# Homo sapiens [6] = organism: Homo sapiens; assay: Induction of ICAM-1 expression in HAEC at 6 uM after 4 hrs by microarray assay relative to control; how it was run: as §2
# Homo sapiens [7] = organism: Homo sapiens; assay: Induction of MCP1 expression in HAEC at 3 uM after 4 hrs by qPCR analysis; how it was run: as §1
# Homo sapiens [8] = organism: Homo sapiens; assay: Induction of IL-8 expression in HAEC at 6 uM after 4 hrs by microarray assay relative to control; how it was run: as §2
# Homo sapiens [9] = organism: Homo sapiens; assay: Induction of CXCL1 expression in HAEC at 6 uM after 4 hrs by microarray assay relative to control; how it was run: as §2
# Homo sapiens [10] = organism: Homo sapiens; assay: Induction of MCP1 expression in HAEC at 6 uM after 4 hrs by microarray assay relative to control; how it was run: as §2
# Homo sapiens [11] = organism: Homo sapiens; assay: Induction of RelB expression in HAEC at 6 uM after 4 hrs by microarray assay relative to control; how it was run: as §2
# Homo sapiens [12] = organism: Homo sapiens; assay: Induction of CXCL6 expression in HAEC at 6 uM after 4 hrs by microarray assay relative to control; how it was run: as §2
# Homo sapiens [13] = organism: Homo sapiens; assay: Induction of NfKB1A expression in HAEC at 6 uM after 4 hrs by microarray assay relative to control; how it was run: as §2
# Homo sapiens [14] = organism: Homo sapiens; assay: Induction of IL-6 expression in HAEC at 6 uM after 4 hrs by microarray assay relative to control; how it was run: as §2
# Homo sapiens [15] = organism: Homo sapiens; assay: Induction of E-selectin expression in HAEC at 6 uM after 4 hrs by qPCR analysis relative to control
# Homo sapiens [16] = organism: Homo sapiens; assay: Induction of VCAM-1 expression in HAEC at 3 uM after 4 hrs by microarray assay relative to control; how it was run: as §2
# Homo sapiens [17] = organism: Homo sapiens; assay: Inhibition of IL-1beta-induced VCAM-1 mRNA expression in HAEC at 3 uM treated 1 hr before IL-1beta stimulation measured after 4 hrs by qPCR analysis
# How it was run: (§3)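 RNA measured by qPCR. HAECs preincubated 1 h with 3 μM EI4, then exposed 4 h to 20 ng/mL IL-1β with EI still present. Value reported as percent reduction of the IL-1β-induced fold change.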
# Homo sapiens [18] = organism: Homo sapiens; assay: Inhibition of IL-1beta-induced CXCL6 mRNA expression in HAEC at 3 uM treated 1 hr before IL-1beta stimulation measured after 4 hrs by qPCR analysis; how it was run: as §3
# Homo sapiens [19] = organism: Homo sapiens; assay: Inhibition of IL-1beta-induced CXCL1 mRNA expression in HAEC at 3 uM treated 1 hr before IL-1beta stimulation measured after 4 hrs by qPCR analysis; how it was run: as §3
# [20] = Decrease of MCP-1 protein expression in HAEC at 6 uM after 4 hrs by ELISA; conditions: Homo sapiens
# How it was run: (§4)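 HAECs kept overnight in M199 with 10% FBS, then left untreated or given increasing EI concentrations for 4 h in M199 with 1% FBS, triplicate wells. IL-8 and MCP-1 in the collected medium quantified by ELISA. Significance versus untreated control by Student t test.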
# Homo sapiens [21] = organism: Homo sapiens; assay: Induction of E-selectin expression in HAEC at 3 uM after 4 hrs by microarray assay relative to control; how it was run: as §2
# Homo sapiens [22] = organism: Homo sapiens; assay: Inhibition of IL-1beta-induced E-selectin mRNA expression in HAEC at 3 uM treated 1 hr before IL-1beta stimulation measured after 4 hrs by qPCR analysis; how it was run: as §3
# Homo sapiens [23] = organism: Homo sapiens; assay: Induction of ICAM-1 expression in HAEC at 3 uM after 4 hrs by microarray assay relative to control; how it was run: as §2
# Homo sapiens [24] = organism: Homo sapiens; assay: Induction of CXCL1 expression in HAEC at 3 uM after 4 hrs by microarray assay relative to control; how it was run: as §2
# Homo sapiens [25] = organism: Homo sapiens; assay: Induction of IL-8 expression in HAEC at 3 uM after 4 hrs by microarray assay relative to control; how it was run: as §2
# Homo sapiens [26] = organism: Homo sapiens; assay: Inhibition of IL-1beta-induced MCP-1 protein expression in HAEC at 3 uM co-treated with IL-1beta measured after 4 hrs by ELISA
# How it was run: (§5)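 HAECs preincubated 1 h with 3 μM EI4, then given 20 ng/mL IL-1β plus EI for 4 h. MCP-1 in the medium measured by ELISA and compared with IL-1β alone; significance by p value.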
# Homo sapiens [27] = organism: Homo sapiens; assay: Induction of MCP1 expression in HAEC at 3 uM after 4 hrs by microarray assay relative to control; how it was run: as §2
# Homo sapiens [28] = organism: Homo sapiens; assay: Induction of NfKB1A expression in HAEC at 3 uM after 4 hrs by microarray assay relative to control; how it was run: as §2
# Homo sapiens [29] = organism: Homo sapiens; assay: Induction of IL-6 expression in HAEC at 3 uM after 4 hrs by microarray assay relative to control; how it was run: as §2
# Homo sapiens [30] = organism: Homo sapiens; assay: Inhibition of IL-1beta-induced IL-6 mRNA expression in HAEC at 3 uM treated 1 hr before IL-1beta stimulation measured after 4 hrs by qPCR analysis; how it was run: as §3
# Homo sapiens [31] = organism: Homo sapiens; assay: Inhibition of IL-1beta-induced ICAM-1 mRNA expression in HAEC at 3 uM treated 1 hr before IL-1beta stimulation measured after 4 hrs by qPCR analysis; how it was run: as §3
# Homo sapiens [32] = organism: Homo sapiens; assay: Induction of IL-8 protein expression in HAEC at 0.75 to 1.5 uM after 4 hrs by ELISA; how it was run: as §4
# [33] = Decrease of IL-8 protein expression in HAEC at 6 uM after 4 hrs by ELISA; conditions: Homo sapiens; how it was run: as §4
# Homo sapiens [34] = organism: Homo sapiens; assay: Inhibition of IL-1beta-induced MCP-1 protein expression in HAEC at 3 uM treated 1 hr before IL-1beta stimulation measured after 4 hrs by ELISA; how it was run: as §5
# Homo sapiens [35] = organism: Homo sapiens; assay: Induction of RelB expression in HAEC at 3 uM after 4 hrs by microarray assay relative to control; how it was run: as §2
# Homo sapiens [36] = organism: Homo sapiens; assay: Induction of CXCL6 expression in HAEC at 3 uM after 4 hrs by microarray assay relative to control; how it was run: as §2
# Homo sapiens [37] = organism: Homo sapiens; assay: Inhibition of IL-1beta-induced MCP-1 mRNA expression in HAEC at 3 uM treated 1 hr before IL-1beta stimulation measured after 4 hrs by qPCR analysis; how it was run: as §3
compound,measurement,setting,value
CCCCC/C=C\C[C@H]1/C(=C\[C@@H]2O[C@H]2CCCC(=O)O)C(=O)C[C@H]1O,Activity,Homo sapiens [1],Active
same,Activity,Homo sapiens [2],Active
same,Activity,Homo sapiens [3],Active
same,Activity,Homo sapiens [4],Active
"CCCCC/C=C\C[C@@H]1/C(=C\C2O[C@@H]2CCCC(=O)O)C(=O)CC1O (single isomer, unassigned)",Activity,Homo sapiens [1],Active
same,Activity,Homo sapiens [2],Active
same,Activity,Homo sapiens [3],Active
same,Activity,Homo sapiens [4],Active
CCCCC/C=C\CC1/C(=C\C2OC2CCCC(=O)OC(COC(=O)CCCCCCCCCCCCCCC)COP(=O)([O-])OCC[N+](C)(C)C)C(=O)CC1O (stereo not drawn),Activity,Homo sapiens [1],Active
same,fold change (FC),Homo sapiens [5],1.2
same,Activity,Homo sapiens [2],Active
same,fold change (FC),Homo sapiens [6],2.3
same,Activity,Homo sapiens [7],Active
same,fold change (FC),Homo sapiens [8],17
same,fold change (FC),Homo sapiens [9],4.8
same,fold change (FC),Homo sapiens [10],13
same,fold change (FC),Homo sapiens [11],4.2
same,fold change (FC),Homo sapiens [12],1.4
same,fold change (FC),Homo sapiens [13],4
same,fold change (FC),Homo sapiens [14],2.2
same,fold change (FC),Homo sapiens [15],2.38
CCCCC/C=C\C[C@@H]1/C(=C\[C@H]2O[C@@H]2CCCC(=O)O)C(=O)C[C@H]1O,fold change (FC),Homo sapiens [16],0.27
same,Activity,Homo sapiens [1],Active
same,inhibition,Homo sapiens [17],92.1%
same,Activity,Homo sapiens [2],Active
same,inhibition,Homo sapiens [18],87.6%
same,Activity,Homo sapiens [7],Active
same,inhibition,Homo sapiens [19],53.4%
same,Activity,[20],Active
same,fold change (FC),Homo sapiens [21],0.21
same,inhibition,Homo sapiens [22],69.5%
same,fold change (FC),Homo sapiens [23],0.75
same,fold change (FC),Homo sapiens [24],1.3
same,fold change (FC),Homo sapiens [25],3
same,inhibition,Homo sapiens [26],Active
same,fold change (FC),Homo sapiens [27],0.2
same,Activity,Homo sapiens [3],Active
same,fold change (FC),Homo sapiens [28],0.79
same,fold change (FC),Homo sapiens [29],0.6
same,inhibition,Homo sapiens [30],76%
same,inhibition,Homo sapiens [31],52.3%
same,Activity,Homo sapiens [32],Active
same,Activity,[33],Active
same,inhibition,Homo sapiens [34],Active
same,fold change (FC),Homo sapiens [35],0.8
same,fold change (FC),Homo sapiens [36],0.59
same,Activity,Homo sapiens [4],Active
same,inhibition,Homo sapiens [37],79.6%
CCCCC/C=C\C[C@H]1/C(=C\[C@@H]2O[C@H]2CCCC(=O)O)C(=O)C[C@@H]1O,Activity,Homo sapiens [1],Active
same,Activity,Homo sapiens [2],Active
same,Activity,Homo sapiens [7],Active
same,Activity,Homo sapiens [3],Active
same,Activity,Homo sapiens [4],Active

# Reference: ChEMBL document CHEMBL2440074, “An epoxyisoprostane is a major regulator of endothelial cell function” (J Med Chem, 2013)
